These results are taken from publication PMC10843616 (European journal of medicinal chemistry, 2023).

Where two headings read alike, the source gives them in different places.

Data set [1] in a line: Human liver microsome stability. The settings on record: liver microsomes. The class given is in vitro ADME. (Liver microsomes are vesicles of endoplasmic reticulum, rich in cytochrome P450 enzymes.)
Data set [2] concerns bloodstream forms of T. brucei brucei (strain 427). Description: T. b. brucei growth inhibition, Alamar blue assay. The class given is cell-based, Trypanosoma brucei brucei. The settings on record: Hep G2 CC50 / T.b.b EC50. On the technique in general: Alamar Blue is a resazurin reagent that responds to reducing activity.
The test system of data set [3] is Bloodstream forms of T. b. gambiense (130R). The data set can be described thus: T. b. gambiense growth inhibition, resazurin assay. The class given is cell-based, Trypanosoma brucei gambiense. The conditions noted are these: for SI (CC50/EC50), T.b.g: Hep G2 CC50 / T.b.g EC50.
Data set [4] has as its system Bloodstream forms of T. b. rhodesiense (STIB 900). Description: T. b. rhodesiense growth inhibition, resazurin assay. Type of data set: cell-based, Trypanosoma brucei rhodesiense. The conditions noted are these: for SI (CC50/EC50), T.b.r: Hep G2 CC50 / T.b.r EC50.
Data set [5] relates to T. b. brucei AnTat1.1 trypomastigotes expressing Renilla luciferase. The data set can be described thus: T. b. brucei acute infection mouse efficacy. Type of data set: in vivo, BALB/c mice. The settings on record: 5 consecutive days; for parasite growth in vivo, intraperitoneal: 100 mpk IP; for parasite growth in vivo, oral: 100 mpk oral gavage.
Data set [6] deals with T. b. rhodesiense STIB 900-luc. Description: T. b. rhodesiense acute infection mouse efficacy. The class given is in vivo, NMRI mice. The settings on record: four days; for animals surviving to 60 days with no detectable parasitemia: oral. An outline of the steps:
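Female NMRI mice, five per group, were inoculated i.p. with 1 x 10^4 bloodstream-form STIB 900-luc. Oral gavage started day 3 post-infection for four consecutive days, in PBS with 0.5% hydroxyl-methylcellulose and 0.5% Tween 80. Three mice were infected-untreated controls. Parasitemia was tracked by whole-animal bioluminescence imaging after D-luciferin: twice weekly for two weeks after treatment, then weekly to day 60. Cure meant a day-60 signal not above background.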

A short description of data set [7]: Single-dose pharmacokinetics in mice. Type of data set: in vivo, mice (C57BL/6. The settings on record: male, C57BL/6, mouse, plasma, oral, 5 mg/kg.
Data set [8] deals with tCatL (trypanosomal cathepsin-L) (Trypanosoma brucei rhodesiense, UniProt Q95PM0). The data set can be described thus: tCatL inhibition assay. Type of data set: biochemical. The settings on record: at 10 μM after 1 hour. The method in brief:
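Recombinant tCatL was expressed in Pichia pastoris and purified. Inhibition was run by a previously published protocol, with E-64 as the positive control.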

For data set [9] the following is noted: 25 mpk; ref as previously reported; cited from earlier work.
A further data set relates to T. b. rhodesiense. The conditions noted are these: 100 mpk once a day; ref as previously reported; cited from earlier work.

Take `O=C(N[C@H](/C=C/S(=O)(=O)c1ccccc1)CCc1ccccc1)c1ccc([N+](=O)[O-])o1` [Compound 1]: the half-life in data set [1] was 10.8 min.

As to `O=C(N[C@H](/C=C/S(=O)(=O)c1ccccc1)CCc1ccccc1)c1cc(Cl)c([N+](=O)[O-])[nH]1` [Compound 3, (S,E)-4-chloro-5-nitro-N-[5-phenyl-1-(phenylsulfonyl)pent-1-en-3-yl]-1H-pyrrole-2-carboxamide], the “SI (CC50/EC50), T.b.b” value in data set [2] is given as greater than 5.13.

In the case of `O=C(NC/C=C/S(=O)(=O)c1ccccc1)c1ccc([N+](=O)[O-])s1` [Compound 4, (E)-5-nitro-N-[3-(phenylsulfonyl)allyl]thiophene-2-carboxamide], the “SI (CC50/EC50), T.b.g” value in data set [3] is reported as 63.81. Further, the “SI (CC50/EC50), T.b.b” value in data set [2] is given as 3.21. In addition, in data set [4], the “SI (CC50/EC50), T.b.r” value is given as 33.47.

Take `O=C(NC/C=C/S(=O)(=O)c1ccccc1)c1ccco1` [Compound 6, (E)-N-[3-(phenylsulfonyl)allyl]furan-2-carboxamide]: the “SI (CC50/EC50), T.b.b” value in data set [2] was 34.02.

`CS(=O)(=O)/C=C/CNC(=O)c1ccc([N+](=O)[O-])o1` [Compound 7, (E)-N-[3-(methylsulfonyl)allyl]-5-nitrofuran-2-carboxamide]: in [5], the “parasite growth in vivo, intraperitoneal” value is listed as “ineffective” and the “parasite growth in vivo, oral” value is “reduced parasitemia”.

`CNC(=O)/C=C/CNC(=O)c1ccc([N+](=O)[O-])s1` [Compound 10, (E)-N-[4-(methylamino)-4-oxobut-2-en-1-yl]-5-nitrothiophene-2-carboxamide]: the “SI (CC50/EC50), T.b.g” value in data set [3] is greater than 576.92. Also, in data set [2], the “SI (CC50/EC50), T.b.b” value was greater than 138.88. In addition, in [6] (100 mpk b.i.d, orally), the “animals surviving to 60 days” value is on record as 3 out of 5. Also, the “animals surviving to 60 days with no detectable parasitemia” value in data set [6] (200 mpk once daily) was 4 out of 5. In addition, the “animals surviving to 60 days with no detectable parasitemia” value in data set [6] (200 mpk twice daily) is given as 4 out of 5. Also, the “SI (CC50/EC50), T.b.r” value in data set [4] is on record as greater than 535.71. Further, the concentration for an effect of 90% (EC90) in [4] (Trypanosoma brucei, RHODESIENSE|STIB900, read-out: EC90 for T. b. rhodesiense) turned out to be 210 nM. In data set [5], the “parasite growth in vivo, intraperitoneal” value is “suppressed parasite growth” and the “parasite growth in vivo, oral” value was “suppressed parasite growth”. This molecule also had a concentration at 2 h in data set [7] of 720 nM.

For the molecule `CNC(=O)/C=C/CNC(=O)c1ccc([N+](=O)[O-])o1` [Compound 11, (E)-N-[4-(methylamino)-4-oxobut-2-en-1-yl]-5-nitrofuran-2-carboxamide], the “SI (CC50/EC50), T.b.g” value in data set [3] was greater than 159.57. Also, in data set [2], the “SI (CC50/EC50), T.b.b” value was greater than 44.38. Besides, the “SI (CC50/EC50), T.b.r” value in data set [4] is recorded as greater than 340.91.

With `CS(=O)(=O)CCCNC(=O)c1cccs1` [Compound 16, N-[3-(methylsulfonyl)propyl]thiophene-2-carboxamide], the “Percentage inhibition of tCatL” value in data set [8] was “inactive”.

With `CNC(=O)CCCNC(=O)c1ccc([N+](=O)[O-])s1` [Compound 17, N-[4-(methylamino)-4-oxobutyl]-5-nitrothiophene-2-carboxamide], the “Percentage inhibition of tCatL” value in [8] is “inactive”.

On to `CNC(=O)CCCNC(=O)c1cccs1` [Compound 18, N-[4-(methylamino)-4-oxobutyl]thiophene-2-carboxamide], for which, in data set [8], the “Percentage inhibition of tCatL” value was “inactive”.

With `CC(C)C[C@H](NC(=O)[C@H]1O[C@@H]1C(=O)O)C(=O)NCCCCN=C(N)N` [Compound E64, E-64, reference compound], the “Percentage inhibition of tCatL” value in data set [8] is recorded as 100%.

On to `Nc1nc(N)nc(Nc2ccc([As]3SCC(CO)S3)cc2)n1` (stereo not shown) [Melarsoprol, reference compound], for which the EC50 in [3] (Trypanosoma brucei, GAMBIENSE, 68 h, read-out: T.b.g EC50, 130R, 68 h incubation) is 7 ± 3 nM.

With `CSc1ccc(OCc2ncc([N+](=O)[O-])n2C)cc1` [fexinidazole], the half-life in data set [9] is 48 min. Besides, the “infected mice treated (cured)” value in the data set with T. b. rhodesiense is 4 out of 4.

Usually half-life stands for the time in which the quantity being followed falls by half. One may read the EC90 as the concentration needed for an effect of 90%. As usually defined, the EC50 is the concentration at which the effect is half-maximal.
